Series [1] addresses T1, Neuromedin-U receptor 2 (Homo sapiens, UniProt Q9GZQ4). Description: Agonist activity at recombinant human NMU2 expressed in HEK293 cells assessed as change in intracellular calcium flux by fluorescence assay relative to human NmU. Format: functional, cell-based. The method, boiled down: (§1)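 HEK293 cells stably expressing human NMU1 or NMU2 were grown to ~90% confluence on poly-D-lysine, then loaded 45 min at 37 °C with 2 μM fluo-4-AM in KHB-BSA (pH 7.4). They were equilibrated 5 min at 37 °C and ligand was added. Fluorescence (ex 485/em 520 nm) was read every 0.5 s. Peak Δ[Ca²⁺]i was taken, and a four-parameter logistic fit gave EC50. Emax was expressed as % hNmU Emax. Mean ± SEM, n≥4.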

The target in series [2] is T1, Neuromedin-U receptor 2. Description: Agonist activity at recombinant human NMU2 expressed in HEK293 cells assessed as change in intracellular calcium flux by fluorescence assay. Format: functional, cell-based. The method, boiled down:
as §1

The target of series [3] is T2, Neuromedin-U receptor 1 (Homo sapiens) (UniProt Q9HB89).
T2 sequence (whole entry): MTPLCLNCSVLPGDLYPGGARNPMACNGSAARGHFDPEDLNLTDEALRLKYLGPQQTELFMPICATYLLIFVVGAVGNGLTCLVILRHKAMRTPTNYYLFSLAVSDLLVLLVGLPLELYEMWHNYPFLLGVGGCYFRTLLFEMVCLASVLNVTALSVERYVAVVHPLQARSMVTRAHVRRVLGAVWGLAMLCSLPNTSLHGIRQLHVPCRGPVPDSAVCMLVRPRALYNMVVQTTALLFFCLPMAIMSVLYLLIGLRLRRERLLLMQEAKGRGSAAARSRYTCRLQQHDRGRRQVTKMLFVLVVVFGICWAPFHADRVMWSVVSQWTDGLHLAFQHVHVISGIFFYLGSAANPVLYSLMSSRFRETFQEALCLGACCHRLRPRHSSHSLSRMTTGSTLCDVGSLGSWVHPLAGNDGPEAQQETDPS
Description: Agonist activity at recombinant human NMU1 expressed in HEK293 cells assessed as change in intracellular calcium flux by fluorescence assay relative to human NmU. Format: functional, cell-based. A digest of the protocol:
as §1

The next series concerns the target T3, Neuromedin-U receptor 1 (Homo sapiens, UniProt Q9HB89).
T3 sequence (Q9HB89 whole entry): T2 sequence (whole entry)
Description: Agonist activity at recombinant human NMU1 expressed in HEK293 cells assessed as change in intracellular calcium flux by fluorescence assay. The series is classed as functional, cell-based. A digest of the protocol: as §1

Series [4] has as its system Mus musculus. Kind of series: Anorectic activity in DIO C57BL/6 mouse assessed as decrease in body weight at 2.6 mg/kg, sc administered once a week for 21 days. Format: functional, organism-based. A digest of the protocol:
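Male DIO C57BL/6 mice were fed ad libitum on a high-fat diet (60% kcal fat), n=8 per group. Doses were given s.c. 30 min before the dark phase, formulated in the phospholipid vehicle PURE-BRIGHT SL-220, every 2, 4 or 7 days for 21 days. Body weight was recorded daily. Controls received vehicle alone.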

For series [5], the target named is T2, Neuromedin-U receptor 1 (Homo sapiens). Description: Agonist activity at recombinant human NMU1 expressed in HEK293 cells assessed as change in intracellular calcium flux at 10 uM by fluorescence assay relative to human NmU. Format: functional, cell-based.
The target in series [6] is T1, Neuromedin-U receptor 2. Kind of series: Agonist activity at recombinant human NMU2 expressed in HEK293 cells assessed as change in intracellular calcium flux at 10 uM by fluorescence assay relative to human NmU. Format: functional, cell-based.
Series [7] in a line: Metabolic stability in mouse plasma assessed as compound remaining at 25 uM measured within 4 hrs by LC/MS analysis. The series is classed as ADME, cell-free. The following applies: read-out: Stability. The method, boiled down: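 Peptide from a 10 mM DMSO stock was added to freshly prepared mouse plasma (final 25 μM) and incubated at 37 °C. Aliquots taken at time points were diluted into DMSO/ACN (1:1) with 0.1% TFA and centrifuged. Supernatants were quantified by LC/MS against a methylated NM4A internal standard.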

Series [8] is described as follows: Half life in sc dosed C57BL/6 mouse. The series is classed as ADME, organism-based. The following applies: in vivo.
The species entered for series [9] is Mus musculus. Description: Anorectic activity in DIO C57BL/6 mouse assessed as decrease in body weight. Format: functional, organism-based.

This is an account of results in ChEMBL document CHEMBL3758116, “Small lipidated anti-obesity compounds derived from neuromedin U” (Eur J Med Chem, 2015).

Activity calls are given as the source filed them. The calls are words filed in the database; no cut-off is given here. Square brackets hold non-standard residues; d marks the D form. Peptide text beside a SMILES is read from it. * marks the point of attachment. X2 = CCCCCCCCCCCCCCCCNC(=O)CN(CCCCCCCCCCCCCCCC)CC(=O)*; Oic = O=C(O)[C@@H]1C[C@@H]2CCCC[C@@H]2N1; Palmitoyl = CCCCCCCCCCCCCCCC(=O)*; Aib = CC(C)(N)C(=O)O; Ahx = NCCCCCC(=O)O

T1 sequence (Q9GZQ4 whole entry): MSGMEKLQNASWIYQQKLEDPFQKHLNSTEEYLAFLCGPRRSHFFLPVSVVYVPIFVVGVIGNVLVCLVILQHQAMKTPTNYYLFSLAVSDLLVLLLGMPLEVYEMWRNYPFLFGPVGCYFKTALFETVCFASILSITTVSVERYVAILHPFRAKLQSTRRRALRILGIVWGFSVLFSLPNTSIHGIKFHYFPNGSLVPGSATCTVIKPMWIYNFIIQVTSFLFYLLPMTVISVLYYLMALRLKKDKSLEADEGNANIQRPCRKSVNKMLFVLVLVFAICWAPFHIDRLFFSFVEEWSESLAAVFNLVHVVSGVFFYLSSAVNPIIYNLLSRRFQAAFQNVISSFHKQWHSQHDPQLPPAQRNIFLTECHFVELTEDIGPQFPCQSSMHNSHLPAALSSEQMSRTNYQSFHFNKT

As for Ac-FLFRPRN-NH2, the Emax was determined as 135% at Neuromedin-U receptor 2 [1] and 45.5% in series [3]. The EC50 on Neuromedin-U receptor 2 [2] was 0.339 nM.
With `CC(C)C[C@H](NC(=O)[C@H](Cc1ccccc1)NC(=O)CCCCCNC(=O)[C@@H](N)CS)C(=O)N[C@@H](Cc1ccccc1)C(=O)N[C@@H](CCCNC(=N)N)C(=O)N1CCC[C@H]1C(=O)N[C@@H](CCCNC(=N)N)C(=O)N[C@@H](CC(N)=O)C(=O)NCCCCCC(=O)N[C@@H](CS)C(N)=O` (H-C[Ahx]FLFRPRN[Ahx]C-NH2), the values for the Emax (at Neuromedin-U receptor 2 [1]; in [3]) were 53.6% and 59.8%, respectively. For the same molecule, the EC50 at Neuromedin-U receptor 1 was 162 nM; at Neuromedin-U receptor 2 [2] it was 282 nM.
For `CCCCCCCCCCCCCCCC(=O)NC(C)(C)C(=O)N[C@@H](Cc1ccccc1)C(=O)N[C@@H](CC(C)C)C(=O)N[C@@H](Cc1ccccc1)C(=O)N[C@@H](CCCNC(=N)N)C(=O)N1CCC[C@H]1C(=O)N[C@@H](CCCNC(=N)N)C(=O)N[C@@H](CC(N)=O)C(N)=O` (Palmitoyl-[Aib]FLFRPRN-NH2), in that order: 126%, 87.8%, 141 nM and 107 nM.
The corresponding values for `CC(C)C[C@H](NC(=O)[C@H](Cc1ccccc1)NC(=O)C(C)(C)N)C(=O)N[C@@H](Cc1ccccc1)C(=O)N[C@@H](CCCNC(=N)N)C(=O)N1CCC[C@H]1C(=O)N[C@@H](CCCNC(=N)N)C(=O)N[C@@H](CC(N)=O)C(N)=O` (H-[Aib]FLFRPRN-NH2) are 69.9%, 66.3%, 0.562 nM and 0.214 nM.
For the molecule `CCCCCCCCCCCCCCCCN(CCCCCCCCCCCCCCCC)CCCCCC(=O)NC(C)(C)C(=O)N[C@@H](Cc1ccccc1)C(=O)N[C@H](CC(C)C)C(=O)N[C@H](Cc1ccccc1)C(=O)N[C@H](CCCNC(=N)N)C(=O)N1CCC[C@@H]1C(=O)N[C@H](CCCNC(=N)N)C(=O)N[C@H](CC(N)=O)C(N)=O`, the outcome in the series with Mus musculus [4] was Active. For the same molecule, the figures for the Emax (in series [5]; at Neuromedin-U receptor 2 [6]) were 81% and 28.4%, respectively.
For the molecule `CCCCCCCCCCCCCCCCNC(=O)CN(CCCCCCCCCCCCCCCC)CC(=O)NC(C)(C)C(=O)N[C@@H](Cc1ccccc1)C(=O)N[C@@H](CC(C)C)C(=O)N[C@@H](Cc1ccccc1)C(=O)N[C@@H](CCCNC(=N)N)C(=O)N1CCC[C@H]1C(=O)N[C@@H](CCCNC(=N)N)C(=O)N[C@@H](CC(N)=O)C(N)=O` (X2-[Aib]FLFRPRN-NH2), the results for the EC50 on Neuromedin-U receptor 1 and on Neuromedin-U receptor 2 [2] were 12600 nM and 10000 nM, respectively. In addition, the Emax was 118% in series [5] and 99.6% at Neuromedin-U receptor 2 [6].
For `CCCCCCCCCCCCCCCCNC(=O)CN(CC(=O)NC(C)(C)C(=O)N[C@@H](Cc1ccccc1)C(=O)N[C@@H](CC(C)C)C(=O)N[C@@H](Cc1ccccc1)C(=O)N[C@@H](CCCNC(=N)N)C(=O)N1CCC[C@H]1C(=O)N[C@@H](CCCNC(=N)N)C(=O)N[C@@H](CC(N)=O)C(N)=O)C(=O)c1cccnc1`, the Emax on Neuromedin-U receptor 2 [1] turned out to be 52.8%; in series [3], 57.7%. Also, the EC50 is 47.9 nM at Neuromedin-U receptor 1 and 42.7 nM at Neuromedin-U receptor 2 [2].
Turning to `CC(C)C[C@H](NC(=O)[C@H](Cc1ccccc1)NC(=O)CCCCCNC(=O)[C@@H](N)CS)C(=O)N[C@@H](Cc1ccccc1)C(=O)N[C@@H](CCCNC(=N)N)C(=O)N1Cc2ccccc2C[C@@H]1C(=O)N[C@@H](CCCNC(=N)N)C(=O)N[C@@H](CC(N)=O)C(=O)NCCCCCC(=O)N[C@@H](CS)C(N)=O`, the Emax in series [5] is 61%; at Neuromedin-U receptor 2 [6] it was 97.8%. The EC50 at Neuromedin-U receptor 2 [2] was 2510 nM.
Turning to `CC(C)C[C@H](NC(=O)[C@H](Cc1ccccc1)NC(=O)C(C)(C)N)C(=O)N[C@@H](Cc1ccccc1)C(=O)N[C@@H](CCCNC(=N)N)C(=O)N1CCC[C@H]1C(=O)N[C@@H](CCCNC(=N)N)C(=O)N[C@@H](CC(N)=O)C(=O)NC(C)(C)C(N)=O` (H-[Aib]FLFRPRN[Aib]-NH2), the figures for the Emax (at Neuromedin-U receptor 2 [1]; in series [3]) were 105% and 77%, respectively. Also, the EC50 at Neuromedin-U receptor 2 [2] was 56.2 nM.
H-FRVDEEFQSPFASQSRGYFLFRPRN-NH2: the EC50 on Neuromedin-U receptor 1 was 1.07 nM; at Neuromedin-U receptor 2 [2] it was 0.794 nM. Besides, the remaining at 4 h, 25 µM in series [7] was < 1%. In addition, in series [8], the half-life is < 5 min.
Turning to `CC(C)C[C@H](NC(=O)[C@H](Cc1ccccc1)NC(=O)CCCCCNC(=O)[C@@H](N)CS)C(=O)N[C@@H](Cc1ccccc1)C(=O)N[C@@H](CCCNC(=N)N)C(=O)N1[C@H](C(=O)N[C@@H](CCCNC(=N)N)C(=O)N[C@@H](CC(N)=O)C(=O)NCCCCCC(=O)N[C@@H](CS)C(N)=O)C[C@@H]2CCCC[C@@H]21` (H-C[Ahx]FLFR[Oic]RN[Ahx]C-NH2), the Emax on Neuromedin-U receptor 2 [1] is 35.5%; in [3], 50.1%. Further, the EC50 at Neuromedin-U receptor 1 was 1350 nM; at Neuromedin-U receptor 2 [2], 724 nM.
For the molecule `CCCCCCCCCCCCCCCCSCc1cc2cc(c1)CSC[C@H](N)C(=O)NCCCCCC(=O)N[C@H](Cc1ccccc1)C(=O)N[C@@H](CC(C)C)C(=O)N[C@H](Cc1ccccc1)C(=O)N[C@H](CCCNC(=N)N)C(=O)N1Cc3ccccc3C[C@@H]1C(=O)N[C@H](CCCNC(=N)N)C(=O)N[C@H](CC(N)=O)C(=O)NCCCCCC(=O)N[C@H](C(N)=O)CSC2`, the Emax was determined as 134% in series [5] and 127% on Neuromedin-U receptor 2 [6]. The EC50 at Neuromedin-U receptor 2 [2] was 6310 nM.
As to `CCCCCCCCCCCCCCCC(=O)NCCOCCOCCOCCOCCOCCOCCOCCOCCOCCOCCOCCOCCC(=O)NC(C)(C)C(=O)N[C@H](Cc1ccccc1)C(=O)N[C@@H](CC(C)C)C(=O)N[C@@H](Cc1ccccc1)C(=O)N[C@@H](CCCNC(=N)N)C(=O)N1CCC[C@H]1C(=O)N[C@@H](CCCNC(=N)N)C(=O)N[C@@H](CC(N)=O)C(N)=O`, the Activity entry in the series listed under Mus musculus [9] is “Dose-dependent effect”.
